Measurements as given in ChEMBL document CHEMBL4011628, “Pharmacophore Identification and Scaffold Exploration to Discover Novel, Potent, and Chemically Stable Inhibitors of Acid Ceramidase in Melanoma Cells” (J Med Chem, 2017).
Active and inactive are the calls of the source. The rule behind the calls is not given here.

Tests used:
[1] = target: Acid ceramidase (Homo sapiens, UniProt Q13510); test: Inhibition of human C-terminal His-tagged acid ceramidase variant 1 expressed in HEK293 cells using fluorogenic substrate Rbm-14-12 preincubated for 30 mins followed by substrate addition measured after 1 hr by fluorogenic assay; format: cell-based
[2] = Half life in PBS buffer at pH 7.4 at 10 uM by UPLC/MS analysis; format: physicochemical
In short: (§1)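 Compound taken from 10 mM DMSO stock to 10 μM in PBS pH 7.4 (prewarmed) or acetate pH 4.5, held at 37 °C with shaking. Samples taken over time and diluted in ACN. Analysed by UPLC BEH C18 (30–100% ACN over 4 min) with qTOF HRMS in positive ion mode. Half-life from one-phase decay fit of peak area versus time.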

[3] = Half life in mouse plasma at 2 uM up to 120 mins by UPLC/MS analysis; format: ADME, cell-free
In short: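 Mouse plasma with 5% DMSO, prewarmed 15 min at 37 °C; compound final 2.0 μM. Aliquots at 0, 5, 15, 30, 60 and 120 min quenched in cold ACN containing 200 nM warfarin internal standard. Spun 3500g, 15 min, 4 °C; supernatant run on UPLC/MS TQD. Half-life from one-phase decay fit of peak area versus time.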

[4] = Half life in acetate buffer at pH 4.5 at 10 uM by UPLC/MS analysis; format: physicochemical; in short: as §1
[5] = test system: G-361; test: Cytotoxicity against human G361 cells assessed as […] in cell viability after 72 hrs by MTT assay; format: cell-based; details: g-361, 72 h
[6] = target: T1, Acid ceramidase (Homo sapiens, UniProt Q13510); test: Inhibition of acid ceramidase in human A375 cells using fluorogenic substrate Rbm-14-12 preincubated for 2 hrs followed by substrate addition measured after 3 hrs by fluorogenic assay; format: cell-based
T1 sequence (Q13510 whole entry): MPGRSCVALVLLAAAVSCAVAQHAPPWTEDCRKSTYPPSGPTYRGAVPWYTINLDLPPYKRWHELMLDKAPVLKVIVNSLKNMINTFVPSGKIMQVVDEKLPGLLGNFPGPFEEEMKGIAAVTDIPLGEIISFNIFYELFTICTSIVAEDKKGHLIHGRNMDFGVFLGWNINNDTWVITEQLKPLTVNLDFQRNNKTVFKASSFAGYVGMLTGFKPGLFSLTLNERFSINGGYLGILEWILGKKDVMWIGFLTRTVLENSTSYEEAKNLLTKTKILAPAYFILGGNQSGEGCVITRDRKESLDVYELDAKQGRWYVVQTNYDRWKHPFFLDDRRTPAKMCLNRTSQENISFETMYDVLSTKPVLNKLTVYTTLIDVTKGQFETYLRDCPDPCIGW
In short: (§2)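 A375 (5 × 10^4) or G-361 (2.5 × 10^4) cells grown in DMEM with 10% FBS and 2 mM glutamine. Compounds or DMSO added 24 h after seeding, 2 h at 37 °C. Rbm-14-12 then added to 20 μM final for 3 h. Stopped with methanol/NaIO4; fluorescence read at ex 355/em 460. Run in triplicate; IC50 from four-parameter fit, mean ± SD of two independent experiments.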

[7] = target: T1, Acid ceramidase; test: Inhibition of acid ceramidase in human G361 cells using fluorogenic substrate Rbm-14-12 preincubated for 2 hrs followed by substrate addition measured after 3 hrs by fluorogenic assay; format: cell-based; in short: as §2
[8] = test system: A-375; test: Cytotoxicity against human A375 cells assessed as […] in cell viability after 72 hrs by MTT assay; format: cell-based; details: a-375, 72 h
[9] = target: T2, Acid ceramidase (Homo sapiens) (UniProt Q13510); test: Covalent binding affinity to recombinant human acid ceramidase assessed as N-terminal CTSIVAEDK peptide adduct formation at 10:1 molar ratio of compound to protein after 1 hr by trypsin digestion-based UPLC-MS analysis
T2 sequence (whole entry): T1 sequence (Q13510 whole entry)
In short: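 Purified recombinant human AC (10 μg) preincubated 1 h at 37 °C in 20 mM acetate pH 4.5 with 3 mM DTT. Compound then added at 10:1 molar ratio to protein, 1 h at 37 °C; DMSO control. Stopped with cold acetone, pellet dried, redissolved in 50 mM (NH4)2CO3 pH 8. Trypsin 1:50 w/w overnight at 37 °C; peptides read by LC-MS.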

For `CCCCCCNC(=O)Nc1nc2ccccc2o1`, the IC50 [1] was > 10000 nM.
Molecule `CCCCCCNC(=O)n1nnc2ccccc21` has an IC50 [1] of 4.1 nM, a half-life at 10 µM [2] of 17 min and a half-life at 2 µM [3] of 13 min. The half-life at 10 µM [4] was > 120 min.
For `O=C(NCCCCc1ccccc1)Nc1nc2ccccc2s1`, the IC50 [1] was > 10000 nM.
In the case of `O=C(NCCCCc1ccccc1)n1nnc2ccccc21`, the IC50 [1] is reported as 2.1 nM and the half-life at 10 µM [4] is reported as > 120 min.
With `Nc1nc2ccccc2n1C(=O)NCc1ccccc1` the IC50 [1] was 29.3 nM, the half-life at 10 µM [2] was 13 min and the half-life at 2 µM [3] was 13 min. It also gave a half-life at 10 µM [4] of 42 min.
For `CCCCCCNC(=O)n1ncc2ccccc21`, the IC50 [1] was 9.9 nM, the half-life at 10 µM [2] was 81 min and the half-life at 2 µM [3] was > 120 min. The half-life at 10 µM [4] was > 120 min.
For `Cc1ccc(CNC(=O)n2cnc3ccccc32)cc1`, the IC50 [1] was 14.8 nM, the Activity [5] was “Non-Toxic” and the half-life at 10 µM [2] was > 120 min. The half-life at 2 µM [3] was 94 min, the half-life at 10 µM [4] was > 120 min and the IC50 [6] was 505 nM. For the same molecule, the IC50 [7] was 928 nM and the Activity [8] was “Non-Toxic”.
With `O=C(NCCCCc1ccccc1)N1C(=O)c2ccccc2C1=O` the IC50 [1] was 2.4 nM, the half-life at 10 µM [2] was 6 min and the half-life at 2 µM [3] was 23 min. For the same molecule, the half-life at 10 µM [4] was > 120 min.
In the case of `O=C(NCCCCc1ccccc1)Nc1nc2ccccc2o1`, the IC50 [1] is reported as > 10000 nM.
With `O=C(NCCCCc1ccccc1)n1cnc2ccccc21` the Activity [9] was “Active”, the IC50 [1] was 2.5 nM and the Activity [5] was “Non-Toxic”. The half-life at 10 µM [2] was 50 min, the half-life at 2 µM [3] was > 120 min and the half-life at 10 µM [4] was > 120 min. For the same molecule, the IC50 [6] was 75.6 nM, the IC50 [7] was 230 nM and the Activity [8] was “Non-Toxic”.
For `CCCCCCNC(=O)n1nnc2ncccc21`, the IC50 [1] was 2.2 nM, the half-life at 10 µM [2] was 2 min and the half-life at 2 µM [3] was < 5 min. The half-life at 10 µM [4] was > 120 min.
With `CCCCCCNC(=O)n1cc(F)c(=O)[nH]c1=O` [CARMOFUR] the IC50 [1] was 20.7 nM, the IC50 [6] was 191 nM and the IC50 [7] was 758 nM.
`Nc1nc2ccccc2n1C(=O)NCCCCc1ccccc1` showed an IC50 [1] of 0.9 nM, a half-life at 10 µM [2] of 14 min and a half-life at 2 µM [3] of 9 min. The half-life at 10 µM [4] was 43 min.
In the case of `CCCCCCNC(=O)n1c(N)nc2ccccc21`, the IC50 [1] is reported as 2.4 nM.
For `Cc1cccc(CNC(=O)n2cnc3ccccc32)c1`, the IC50 [1] was 8.3 nM, the half-life at 10 µM [2] was 56 min and the half-life at 2 µM [3] was 71 min. The half-life at 10 µM [4] was > 120 min.
For `Cc1ccc(CNC(=O)n2c(N)nc3ccccc32)cc1`, the IC50 [1] was 7 nM, the half-life at 10 µM [2] was 23 min and the half-life at 2 µM [3] was < 5 min. For the same molecule, the half-life at 10 µM [4] was 34 min.
For `Cc1cccc(CNC(=O)n2c(N)nc3ccccc32)c1`, the IC50 [1] was 8.5 nM, the half-life at 10 µM [2] was 11 min and the half-life at 2 µM [3] was < 5 min. For the same molecule, the half-life at 10 µM [4] was 27 min.
With `Cc1nc2ccccc2n1C(=O)NCCCCc1ccccc1` the IC50 [1] was 1 nM, the half-life at 10 µM [2] was 7 min and the half-life at 2 µM [3] was 11 min. It also gave a half-life at 10 µM [4] of 8 min.
With `O=C(NCCCCc1ccccc1)Nc1nc2ccccc2[nH]1` the IC50 [1] was > 10000 nM.
In the case of `O=C(NCCCCc1ccccc1)n1ncc2ccccc21`, the IC50 [1] is reported as 4.7 nM, the half-life at 10 µM [2] is reported as 134 min and the half-life at 2 µM [3] is reported as > 120 min. For the same molecule, the half-life at 10 µM [4] was > 120 min.
For `CCCCCCNC(=O)Nc1nc2ccccc2[nH]1`, the IC50 [1] was > 10000 nM.
With `CCCCCCNC(=O)N1C(=O)c2ccccc2C1=O` the IC50 [1] was 7 nM, the half-life at 10 µM [2] was 9 min and the half-life at 2 µM [3] was 29 min. The half-life at 10 µM [4] was > 120 min.
In the case of `CCCCCCNC(=O)Nc1nc2ccccc2s1`, the IC50 [1] is reported as > 10000 nM.
With `O=C(NCCCCc1ccccc1)n1c(=O)n(C(=O)NCCCCc2ccccc2)c2ccccc21` the IC50 [1] was 21 nM, the half-life at 10 µM [2] was > 120 min and the half-life at 2 µM [3] was > 120 min. The half-life at 10 µM [4] was > 120 min.
For `O=C(NCCCCc1ccccc1)n1c(=O)[nH]c2ccccc21`, the IC50 [1] was > 10000 nM, the half-life at 10 µM [2] was > 120 min and the half-life at 2 µM [3] was > 120 min. For the same molecule, the half-life at 10 µM [4] was > 120 min.
In the case of `Cc1ccccc1CNC(=O)n1cnc2ccccc21`, the IC50 [1] is reported as 55.9 nM, the half-life at 10 µM [2] is reported as 58 min and the half-life at 2 µM [3] is reported as 44 min. For the same molecule, the half-life at 10 µM [4] was 82 min.
In the case of `Cc1ccccc1CNC(=O)n1c(N)nc2ccccc21`, the IC50 [1] is reported as 68.4 nM, the half-life at 10 µM [2] is reported as 10 min and the half-life at 2 µM [3] is reported as < 5 min. It also gave a half-life at 10 µM [4] of 27 min.
With `O=C(NCCCCc1ccccc1)n1nnc2ncccc21` the IC50 [1] was 1.3 nM, the half-life at 10 µM [2] was 2 min and the half-life at 2 µM [3] was < 5 min. The half-life at 10 µM [4] was > 120 min.
With `COc1nc2ccccc2n1C(=O)NCCCCc1ccccc1` the Activity [9] was “Active”, the IC50 [1] was 13.9 nM and the Activity [5] was “Non-Toxic”. The half-life at 10 µM [2] was > 120 min, the half-life at 2 µM [3] was > 120 min and the half-life at 10 µM [4] was > 120 min. The IC50 [6] was 967 nM, the IC50 [7] was 2780 nM and the Activity [8] was “Non-Toxic”.
In the case of `O=C(NCc1ccccc1)n1cnc2ccccc21`, the IC50 [1] is reported as 22.5 nM, the Activity [5] is reported as “Non-Toxic” and the half-life at 10 µM [2] is reported as > 120 min. The half-life at 2 µM [3] was 108 min, the half-life at 10 µM [4] was 94 min and the IC50 [6] was 1060 nM. The IC50 [7] was 2800 nM and the Activity [8] was “Non-Toxic”.
For `CCCCCCNC(=O)n1cnc2ccccc21`, the IC50 [1] was 6.6 nM, the half-life at 10 µM [2] was 59 min and the half-life at 2 µM [3] was > 120 min. The half-life at 10 µM [4] was > 120 min.
